Test results published in ChEMBL document CHEMBL1151733, “Pirinixic acid derivatives as novel dual inhibitors of microsomal prostaglandin E2 synthase-1 and 5-lipoxygenase” (J Med Chem, 2008).
Values belong to the compound of their own block, whether it stands above or below them. Activity calls are given as the source filed them. No cut-off for these calls is given here.

Assays:
[1] = target: T1, Prostaglandin G/H synthase 1 (Ovis aries) (UniProt P05979); experiment: Inhibition of ovine COX1 assessed as remaining activity at 10 uM relative to control
T1 sequence (whole entry): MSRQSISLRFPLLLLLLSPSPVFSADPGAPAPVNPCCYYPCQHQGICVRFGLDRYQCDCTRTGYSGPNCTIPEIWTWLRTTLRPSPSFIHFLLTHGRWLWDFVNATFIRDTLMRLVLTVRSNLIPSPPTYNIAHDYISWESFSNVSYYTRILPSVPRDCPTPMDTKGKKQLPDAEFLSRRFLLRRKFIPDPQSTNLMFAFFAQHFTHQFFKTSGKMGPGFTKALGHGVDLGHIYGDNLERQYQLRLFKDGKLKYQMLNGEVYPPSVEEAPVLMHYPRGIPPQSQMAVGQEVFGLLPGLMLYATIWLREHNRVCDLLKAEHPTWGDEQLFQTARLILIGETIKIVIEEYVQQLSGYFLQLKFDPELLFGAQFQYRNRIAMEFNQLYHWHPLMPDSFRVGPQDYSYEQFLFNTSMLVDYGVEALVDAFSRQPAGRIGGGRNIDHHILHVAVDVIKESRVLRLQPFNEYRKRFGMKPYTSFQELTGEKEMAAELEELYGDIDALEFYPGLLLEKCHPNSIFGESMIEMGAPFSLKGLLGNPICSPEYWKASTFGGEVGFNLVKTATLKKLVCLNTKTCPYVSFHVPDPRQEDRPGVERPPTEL
Summary of the method: (§1)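 Ovine COX-1 (50 units) or human recombinant COX-2 (20 units) in 100 mM Tris pH 8 with 5 mM glutathione, 5 µM hemoglobin and 100 µM EDTA. Compound preincubation 5 min at 4 °C, then prewarming 60 s at 37 °C. AA added at 5 µM for COX-1 or 2 µM for COX-2, reacted 5 min at 37 °C. 12-HHT extracted and quantified by HPLC. Mean ± SE, n = 3.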

[2] = target: T2, Prostaglandin E synthase (Homo sapiens) (UniProt O14684); experiment: Inhibition of mPGES1 in human A549 cells assessed as inhibition of IL-1-beta-induced PGE2 formation at 10 uM by cell-intact assay; format: cell-based
T2 sequence (whole entry): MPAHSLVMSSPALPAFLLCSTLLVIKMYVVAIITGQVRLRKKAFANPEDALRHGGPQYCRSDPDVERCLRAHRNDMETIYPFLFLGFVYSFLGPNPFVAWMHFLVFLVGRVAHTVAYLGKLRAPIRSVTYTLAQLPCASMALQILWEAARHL
Summary of the method: (§2)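 A549 cells stimulated with IL-1β for 72 h; 2 × 10⁶ cells in 0.5 mL PBS with 1 mM CaCl₂, preincubated with compound 10 min at 37 °C. Stimulated with 2.5 µM A23187, 1 µM AA and [³H]AA (18.4 kBq) for 15 min at 37 °C. Supernatant acidified; [³H]PGE₂ separated by SPE/RP-HPLC and counted by scintillation. Vehicle 0.1% DMSO; mean ± SE, n = 3.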

[3] = target: T3, Polyunsaturated fatty acid 5-lipoxygenase (Homo sapiens, UniProt P09917); experiment: Inhibition of 5-LO in PMNL cells; format: cell-based
T3 sequence (P09917 whole entry): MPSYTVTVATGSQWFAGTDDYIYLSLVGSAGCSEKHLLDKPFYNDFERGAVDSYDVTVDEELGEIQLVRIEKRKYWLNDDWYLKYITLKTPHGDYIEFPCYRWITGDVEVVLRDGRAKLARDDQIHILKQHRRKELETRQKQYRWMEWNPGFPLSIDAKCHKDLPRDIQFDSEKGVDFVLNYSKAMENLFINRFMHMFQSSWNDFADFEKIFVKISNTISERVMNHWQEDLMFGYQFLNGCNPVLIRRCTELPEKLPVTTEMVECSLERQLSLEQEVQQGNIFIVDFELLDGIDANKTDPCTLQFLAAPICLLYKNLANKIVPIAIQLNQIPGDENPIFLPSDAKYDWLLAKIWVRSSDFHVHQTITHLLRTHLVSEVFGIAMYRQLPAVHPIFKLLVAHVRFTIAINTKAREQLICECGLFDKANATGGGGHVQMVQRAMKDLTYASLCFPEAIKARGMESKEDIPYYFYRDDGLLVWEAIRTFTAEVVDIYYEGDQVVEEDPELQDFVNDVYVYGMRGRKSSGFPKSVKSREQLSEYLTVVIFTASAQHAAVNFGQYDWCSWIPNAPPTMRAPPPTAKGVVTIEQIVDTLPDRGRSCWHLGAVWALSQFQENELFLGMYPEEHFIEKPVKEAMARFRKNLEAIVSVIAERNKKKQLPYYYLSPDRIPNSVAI
Summary of the method: (§3)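 Freshly isolated human PMNL from leukocyte concentrates of healthy donors, 5 × 10⁶ cells/mL in PBS pH 7.4 with 1 mg/mL glucose and 1 mM CaCl₂. Preincubated with compound 15 min at RT, then stimulated with 2.5 µM A23187 plus 20 µM AA for 10 min at 37 °C. Stopped with methanol; LTB₄, its all-trans isomers and 5-H(P)ETE quantified by HPLC with PGB₁ internal standard.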

[4] = target: T2, Prostaglandin E synthase (Homo sapiens); experiment: Inhibition of PGES1 in human A549 cell microsome assessed as PGE2 formation at 10 uM by cell-free assay relative to control; parameters: scale not given: the % may be the effect or the level left
Summary of the method: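 Microsomes from A549 cells grown with IL-1β (1 ng/mL, 72 h), diluted in 0.1 M potassium phosphate pH 7.4 with 2.5 mM glutathione. Compound or DMSO added 15 min before PGH₂ (20 µM final). Reaction ran 1 min at 4 °C and was stopped with FeCl₂/citric acid. PGE₂ isolated by C18 SPE, then RP-HPLC with UV at 195 nm against 11β-PGE₂ internal standard.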

[5] = target: T2, Prostaglandin E synthase (Homo sapiens); conditions: A549, 33 uM
[6] = target: T4, Polyunsaturated fatty acid 5-lipoxygenase (Homo sapiens) (UniProt P09917); experiment: Inhibition of 5-LO in human PMNL cells at 10 uM relative to control; format: cell-based; summary of the method: as §3
T4 sequence (whole entry): T3 sequence (P09917 whole entry)

[7] = target: T5, Prostaglandin G/H synthase 2 (Homo sapiens, UniProt P35354); experiment: Inhibition of human recombinant COX2; summary of the method: as §1
T5 sequence (P35354 whole entry): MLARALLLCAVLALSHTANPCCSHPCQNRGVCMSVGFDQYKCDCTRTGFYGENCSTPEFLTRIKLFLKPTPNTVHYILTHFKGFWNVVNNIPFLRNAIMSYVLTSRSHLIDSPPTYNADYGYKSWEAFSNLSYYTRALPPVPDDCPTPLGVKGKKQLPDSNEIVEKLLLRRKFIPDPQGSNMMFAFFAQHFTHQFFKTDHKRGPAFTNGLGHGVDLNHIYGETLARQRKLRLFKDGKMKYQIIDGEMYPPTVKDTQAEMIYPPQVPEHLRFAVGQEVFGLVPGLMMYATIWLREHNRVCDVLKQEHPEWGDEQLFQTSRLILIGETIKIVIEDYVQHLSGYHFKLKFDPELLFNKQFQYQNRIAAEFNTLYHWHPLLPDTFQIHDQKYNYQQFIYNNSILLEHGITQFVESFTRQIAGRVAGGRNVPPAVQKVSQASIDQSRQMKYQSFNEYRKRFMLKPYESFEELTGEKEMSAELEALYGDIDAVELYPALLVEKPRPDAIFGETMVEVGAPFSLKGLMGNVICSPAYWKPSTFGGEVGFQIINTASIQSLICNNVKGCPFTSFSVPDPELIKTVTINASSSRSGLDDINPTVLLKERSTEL

[8] = target: T6, Prostaglandin G/H synthase 1 (Ovis aries, UniProt P05979); experiment: Inhibition of ovine COX1; summary of the method: as §1
T6 sequence (P05979 whole entry): T1 sequence (whole entry)

[9] = target: T2, Prostaglandin E synthase (Homo sapiens); experiment: Inhibition of mPGES1 in human A549 cells assessed as inhibition of IL-1-beta-induced PGE2 formation at 5 uM by cell-intact assay; format: cell-based; summary of the method: as §2

Activity [1]: 19% | Activity [2]: Active
SMILES: COc1ccc2c(c1)c(CC(=O)O)c(C)n2C(=O)c1ccc(Cl)cc1

SMILES: CC(C)c1ccc2c(c1)c(SC(C)(C)C)c(CC(C)(C)C(=O)O)n2Cc1ccc(Cl)cc1
IC50 [3]: 0.09 µM | Activity [4]: 26% | inhibition [5]: 63% | Activity [6]: inactive | IC50 [7]: > 10 µM | IC50 [8]: > 10 µM

Activity [9]: Active
SMILES: Cc1ccc(-c2cc(C(F)(F)F)nn2-c2ccc(S(N)(=O)=O)cc2)cc1
